Shown are actives, neighbours in structure and some others; about 4.5% of the full set was active somewhere.
CHO parental Ca: signal in parental CHO cells, OX1R antagonist counter-screen; parental CHO-K1, ATP-induced calcium, Fluo-8 fluorescence; inhibition, % at 5.6 µM; 330,000 tested, 0.63% active;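 active = inhibition above that plate's mean sample inhibition plus 3 SD, cut at about 26% in these data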;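 also: 0% = ATP-challenged DMSO wells and 100% = DMSO wells without ATP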
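Test system: untransfected parental CHO cell line. Compound: one dose, 5.6 µM nominal. Detection: intracellular calcium via Fluo-8 no-wash fluorescent dye. Measure: % inhibition. Benchmarks: ATP-challenged DMSO wells low, unchallenged DMSO wells high.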
OX1R antag-1: blocks the human orexin 1 receptor; AID 434989; O43613; inhibition, % at 5 µM; CHO/OX1R cells, Fluo-8 calcium fluorescence, orexin A; 330,000 tested, 0.43% active;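 active = inhibition above its plate's threshold, mean inhibition of all tested compounds on the plate plus 3 SD, cut at about 37% in these data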;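 also: 0% = orexin A challenge wells and 100% = SB-334867-A antagonist wells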
OX1R antag-2: OX1R (human) antagonism; O43613; OX1R-expressing cells, FRET antagonist read-out; inhibition, % at 6.6 µM; 330,000 tested, 1.8% active; AID 485270; in the data active = inhibition mostly above about 38%, no sharp cut-off; inactive = mostly below about 40%;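 also: 0% = agonist challenge alone and 100% = reference antagonist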
TAAR1 agonist: agonists of human TAAR1; Q96RJ0; 360,000 tested, 0.99% active; activation, % at 3 µM; CHO RD-HGA16 TAAR1, Fluo-8 calcium fluorescence; vehicle wells 0%, saturating PEA agonist 100%;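 active = activation above the mean activation of all test compounds in the run plus 3 SD, cut at about 38% in these data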
Target sequence (Q96RJ0 whole entry, looked up): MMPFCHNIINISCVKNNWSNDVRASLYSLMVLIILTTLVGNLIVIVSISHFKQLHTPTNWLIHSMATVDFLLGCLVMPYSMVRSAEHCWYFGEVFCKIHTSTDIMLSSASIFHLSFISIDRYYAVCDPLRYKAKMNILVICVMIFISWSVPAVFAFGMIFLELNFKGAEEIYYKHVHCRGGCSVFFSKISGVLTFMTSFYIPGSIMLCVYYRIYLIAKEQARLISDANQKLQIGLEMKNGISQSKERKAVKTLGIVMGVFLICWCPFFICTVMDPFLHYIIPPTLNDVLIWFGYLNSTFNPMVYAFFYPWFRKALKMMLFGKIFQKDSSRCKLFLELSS
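System: CHO-derived RD-HGA16 cells with stable Gα16 and human TAAR1 / Times: 17-24 h plating, Fluo-8 75 min 37 °C, 30 min RT / Technique: calcium-sensitive Fluo-8 signal, excitation 470-495, emission 515-575 nm / Measure: % activation relative to PEA EC100 response / Benchmarks: DMSO and PEA EC100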
TAAR1 antagonist: antagonists of human TAAR1. Q96RJ0. CHO RD-HGA16 TAAR1, Fluo-8 calcium fluorescence, antagonist. inhibition, % at 3 µM. 360,000 tested, 1.5% active. AID 624466;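 active = inhibition above a per-plate cutoff, the mean inhibition of test compounds on that plate plus 3 SD, cut at about 49% in these data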;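 also: 0% = DMSO plus EC80 beta-PEA response and 100% = DMSO alone without agonist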
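Test system: hTAAR1-expressing CHO RD-HGA16 cells, Gα16-coupled; Probe or stimulus: EC80 β-phenethylamine stimulus; Compound dosing: single nominal final test compound concentration of 3 µM; Timing: 140 s kinetic read after compound, 140 s after agonist; Signal: Fluo-8 calcium-sensitive fluorescence; Measure: % inhibition of agonist calcium response; Controls: DMSO and EC80 PEA controls.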
GPR7 antagonist: antagonists of human GPR7 (neuropeptides B/W receptor 1). P48145. GPR7-expressing cells, fluorescence antagonist assay. inhibition, % at 4.4 µM. 290,000 tested, 1.1% active. AID 1861; in the data active = inhibition above about 16%, passing the limit was not always enough;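 also: cells stimulated with the agonist NPW; 0% = agonist with vehicle and 100% = vehicle without agonist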
Target sequence (P48145 whole entry, looked up): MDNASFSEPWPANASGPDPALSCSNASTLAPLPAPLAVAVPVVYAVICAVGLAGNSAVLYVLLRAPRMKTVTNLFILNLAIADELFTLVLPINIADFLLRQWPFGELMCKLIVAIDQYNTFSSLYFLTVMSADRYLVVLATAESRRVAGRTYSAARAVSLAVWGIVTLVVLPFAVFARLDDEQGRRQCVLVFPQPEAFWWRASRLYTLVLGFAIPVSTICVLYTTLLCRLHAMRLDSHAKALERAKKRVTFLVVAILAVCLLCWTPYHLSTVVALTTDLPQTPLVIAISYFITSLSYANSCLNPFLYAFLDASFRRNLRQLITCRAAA
Active calls of the source: *; x = no result given.

SMILES	CHO parental Ca	OX1R antag-1	OX1R antag-2	TAAR1 agonist	TAAR1 antagonist	GPR7 antagonist
CC(C)OC(=O)N(C)C[C@H]1OCc2cnnn2CCCC(=O)N([C@H](C)CO)C[C@H]1C	x	x	x	0	5	x
CN(CC(=O)Nc1ccccc1Br)C(=O)CN1CCN(c2ccccc2Cl)CC1	-33	-49	2	1	-1	x
COc1ccc(C(N)c2csc(Nc3cc(Oc4ccccc4)ncn3)n2)cc1 (stereo not drawn)	x	x	x	38*	30	x
CCCN1CCN(CCCNC(=O)CN2C(=O)c3cccnc3Oc3ccc(Cl)cc32)CC1	-13	-7	3	0	-10	-2
Cc1cc(C)cc(NC(=O)CC2Oc3ccc(C)cc3NC2=O)c1 (stereo not drawn)	-4	-26	-5	-2	-15	-4
CC(=O)N=C1SC2CS(=O)(=O)CC2N1c1cccc(Cl)c1Cl (stereo not drawn)	-14	-10	6	4	-15	-12
Cc1ccccc1C(=O)Nc1ccccc1C(=O)NCc1ccccc1	-17	1	14	8	49*	-5
COc1cccc(N2CCN(c3ncnc4c3[nH]c3ccccc34)CC2C)c1 (stereo not drawn)	89*	91*	112*	16	89*	-1
CC(C)CNC(=S)NC(=O)c1csc([N+](=O)[O-])c1	-20	-22	15	-2	-7	1
Cc1ccc2oc3c(SCc4nc5ccccc5[nH]4)nc(C)nc3c2c1	-24	-9	58*	3	46	x
O=C(O)c1ccccc1C(=O)NCc1cccnc1	6	3	13	5	-1	-13
Cc1cccc(Cn2cnc3c(nnn3Cc3ccccc3F)c2=O)c1	-1	17	3	18	60*	13
CC(C)CCC(O)(CCC(C)C)C(=O)NNc1ccccc1	-25	-26	11	3	-20	4
Cc1cc2c(cc1S(=O)(=O)N1CCN(c3cccc(C)c3C)CC1)OCCN2C	57*	-37	6	0	2	4
O=C(/C=C(\Nc1ccc(Cl)c(Cl)c1)c1ccccc1)c1ccccc1	x	x	x	-1	12	x
COc1ccc(-c2cc(C(=O)OCC(=O)N3CCCCC3)c3ccccc3n2)cc1OC	-26	-25	15	9	71*	x
COc1ccc2sc(-c3ccc(S(C)(=O)=O)cc3)c(C(=O)NCCc3c[nH]c4ccccc34)c2c1	10	33	22	28	58*	x
CCCCN1C(=O)C2(NNc3ccccc3O2)c2ccccc21 (stereo not drawn)	31	37*	3	10	21	10
O=C(NCCS(=O)(=O)N1CCN(c2cccc(Cl)c2)CC1)c1ccco1	-5	-22	16	1	-12	x
COc1cccc(CNC(=O)[C@H]2CCCN2C(=O)[C@H]2CCCN2C(=O)c2ccc(C)c(C)c2)c1	x	x	x	0	-18	x
CC(C)Cn1c(N)c(C(=O)COC(=O)c2c(O)c(Cl)cc(Cl)c2Cl)c(=O)n(C)c1=O	-20	-18	4	0	-3	x
COC(=O)[C@]12CCCCC=C1N(CCc1ccc(OC)c(OC)c1)C(=O)[C@H](CC(=O)NCc1ccccc1)C2	x	x	x	7	22	x
COc1cccc(N/C=C/c2onc(C)c2[N+](=O)[O-])c1	-3	-5	11	7	2	-20
Nc1nc(Cl)cc(N2CCC(c3cc(-c4ccc(Cl)cc4Cl)n[nH]3)CC2)n1	32*	1	10	27	12	-3
Cc1cc(-c2ccco2)c(C#N)c2nc3ccccc3n12	-7	-15	100*	4	7	-1
SMILES	CHO parental Ca	OX1R antag-1	OX1R antag-2	TAAR1 agonist	TAAR1 antagonist	GPR7 antagonist
O=C1c2cccc(O)c2C(=O)c2c(O)cc(CO)cc21	-1	10	48*	x	x	x
Nc1ccc(C(=O)Nc2ccc(OC(F)(F)C(F)F)c(NC(=O)c3ccc(N)cc3)c2)cc1	-4	13	59	7	16	-7
CC(NC(=S)Nc1ccc(OC(F)F)c(Cl)c1)C(C)(C)C (stereo not drawn)	34*	38*	24	9	31	11
O=C(CSc1nnc(-c2cccs2)n1-c1ccccc1)NCc1ccc2c(c1)OCO2	-16	-7	62*	1	16	-5
C[C@]12CCC3c4ccc(OCC(=O)O)cc4CCC3C1CCC2=O (stereo partly drawn)	-5	-2	-1	1	9	22*
CCOc1ccc(N(CC(=O)NCc2ccc(F)cc2)C(=O)CCC(=O)Nc2nccs2)cc1	-16	-35	14	9	-7	-5
CCCCOC(=O)NC(NCC(O)c1ccccc1)(C(F)(F)F)C(F)(F)F (stereo not drawn)	-10	-6	10	5	-7	-6
N#C/C(=C\c1ccc(Cl)c([N+](=O)[O-])c1)c1ccccn1	-20	-8	71*	2	-15	-6
Cc1onc(-c2ccccc2Cl)c1C(=O)Nc1ccc(Br)cc1	5	-18	12	-5	0	1
C=CCN1C(=O)S/C(=C\c2ccc3c(c2)n(C)c(=O)n3C)C1=O	-7	-3	10	8	13	-6
O=C1Oc2ccccc2C(=O)/C1=C/N1CCN(c2ccccc2F)CC1	3	-13	26	39*	-21	13
COc1ccc(CCNc2oc(Cc3ccccc3)nc2C#N)cc1OC	-20	-26	30	2	27	9
Cc1cccc(/C=N/NC(=O)c2cc(C3CC3)nc3ccccc23)n1	0	-10	74*	1	11	0
CCN1CCN(c2ccc(Nc3ccnc4ccccc34)cc2)CC1	-7	-16	30*	1	-5	x
CC(OC(=O)c1ccccc1Nc1ccc(SC(F)F)cc1)C(N)=O (stereo not drawn)	47*	29	36	11	31	-12
CCOC(=O)N1CCN(C(=O)CNS(=O)(=O)c2c(C)cc(C)cc2C)CC1	-7	-12	7	1	-1	-14
COc1cccc(-c2nc(-c3cccc(C)c3)nc3cc(Cl)ccc23)c1	x	x	x	-1	-3	x
COCCNC(=O)C1CCCN(S(=O)(=O)c2cccc3nsnc23)C1 (stereo not drawn)	-11	-3	48*	0	-14	5
O=C(C[n+]1ccc(/C=N/O)cc1)N(Cc1ccccc1)Cc1ccccc1	-3	0	53*	3	-16	-7
Cc1ccc(C(=O)NNC(=S)NC(=O)c2ccc(Cl)cc2)cc1	34*	71*	3	146*	108*	13
COc1ccc(NC(=O)c2nc(S(=O)(=O)Cc3cccc(C)c3)ncc2Cl)c(OC)c1	-13	-23	15	0	-1	1

Compound activity as filed in PubChem BioAssay.
